Here are results for 29 compounds from PubChem BioAssay.

The source made the active and inactive calls.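 How the source made its calls, unless noted: active means mean duplicate activation above the buffer control mean plus 5 SD of those controls; inactive means the rest.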

Test [1] is described as follows: thallium flux activation in parental CHO cells, counter-screen for KCNQ1 potentiator project (AID 493006;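 active means duplicate-averaged activation above buffer control mean plus 5 SD of those controls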). The settings on record: parental CHO-K1 cells, FluxOR thallium flux, at 10 µM; active compounds read high. Put shortly:
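Test system: parental CHO-K1 cells, FluxOR dye-loaded / Probe or stimulus: potassium plus thallium depolarizing stimulus, 5x stock 12.5 mM K2SO4, Tl2SO4 / Timing: overnight 37 °C plating, 90 min dye, 20 min dark compound / Measured by: kinetic thallium-flux fluorescence / Read-out: max-minus-min fluorescence over baseline, percent of buffer-to-R-L3 span / Benchmarks: buffer and R-L3 controls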
(Counterscreens check selectivity or assay interference.)

The target in test [2] is Potassium voltage-gated channel subfamily KQT member 1 (Homo sapiens) (UniProt P51787). In words: KCNQ1 potassium channel potentiators, confirmation, FluxOR thallium flux, CHO cells, duplicates (AID 493007;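 active means potentiation averaged over duplicate wells exceeding buffer-only control mean by more than 3 SD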;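 on outcome: cells depolarized by a potassium plus thallium sulfate stimulus after compound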;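 on potentiation: 0% = buffer-only wells and 100% = R-L3 activator control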). To be noted: KCNQ1 cell line, FluxOR thallium flux fluorescence, at 10 µM; active compounds read high, % of reference activator effect, buffer zero. Summed up: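 Assay system: CHO cells carrying KCNQ1 | Controls: Buffer and R-L3 controls | Schedule: FluxOR dye loading 90 min, compound exposure 20 min, room temperature | Read-out: Baseline-normalized fluorescence change, percent of buffer-to-R-L3 range | Replicates: Each compound tested in duplicate | Technique: Kinetic thallium influx fluorescence with FluxOR dye, 10 s baseline, 110 s post-stimulus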
Potassium voltage-gated channel subfamily KQT member 1 (Homo sapiens), sequence (P51787 whole entry, looked up): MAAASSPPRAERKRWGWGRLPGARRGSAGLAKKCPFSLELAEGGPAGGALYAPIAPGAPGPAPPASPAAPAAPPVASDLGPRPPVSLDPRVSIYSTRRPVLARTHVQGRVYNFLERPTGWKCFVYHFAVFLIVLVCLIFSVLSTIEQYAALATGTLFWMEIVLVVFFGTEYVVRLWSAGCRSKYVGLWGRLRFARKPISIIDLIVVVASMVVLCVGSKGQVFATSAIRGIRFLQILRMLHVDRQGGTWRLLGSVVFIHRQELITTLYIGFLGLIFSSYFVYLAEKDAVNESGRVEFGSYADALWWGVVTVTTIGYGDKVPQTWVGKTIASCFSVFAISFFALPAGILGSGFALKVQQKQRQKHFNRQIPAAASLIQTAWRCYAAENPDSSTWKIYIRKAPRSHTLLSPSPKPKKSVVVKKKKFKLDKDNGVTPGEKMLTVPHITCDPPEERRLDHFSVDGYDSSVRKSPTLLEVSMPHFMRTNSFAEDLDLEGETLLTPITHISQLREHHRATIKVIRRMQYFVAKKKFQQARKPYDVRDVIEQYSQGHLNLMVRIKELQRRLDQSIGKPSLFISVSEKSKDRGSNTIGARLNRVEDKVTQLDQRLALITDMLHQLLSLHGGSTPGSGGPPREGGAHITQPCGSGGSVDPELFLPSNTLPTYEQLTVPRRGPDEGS

The target in test [3] is Potassium voltage-gated channel subfamily KQT member 2 (Rattus norvegicus) (UniProt O88943). Briefly: rat KCNQ2 channel potentiation, selectivity assay for KCNQ1 potentiator project, KCNQ2-CHO-K1 cells (AID 493009;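 active means mean duplicate potentiation above the buffer control mean plus 5 SD of buffer wells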;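 further: assay conditions were tuned for KCNQ1 rather than KCNQ2 modulators; signal is max minus min fluorescence divided by baseline after thallium stimulus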). The settings on record: FluxOR thallium flux fluorescence, at 10 µM; active compounds read high, scaled: buffer 0, activator control 100.
Potassium voltage-gated channel subfamily KQT member 2 (Rattus norvegicus), sequence (O88943 whole entry, looked up): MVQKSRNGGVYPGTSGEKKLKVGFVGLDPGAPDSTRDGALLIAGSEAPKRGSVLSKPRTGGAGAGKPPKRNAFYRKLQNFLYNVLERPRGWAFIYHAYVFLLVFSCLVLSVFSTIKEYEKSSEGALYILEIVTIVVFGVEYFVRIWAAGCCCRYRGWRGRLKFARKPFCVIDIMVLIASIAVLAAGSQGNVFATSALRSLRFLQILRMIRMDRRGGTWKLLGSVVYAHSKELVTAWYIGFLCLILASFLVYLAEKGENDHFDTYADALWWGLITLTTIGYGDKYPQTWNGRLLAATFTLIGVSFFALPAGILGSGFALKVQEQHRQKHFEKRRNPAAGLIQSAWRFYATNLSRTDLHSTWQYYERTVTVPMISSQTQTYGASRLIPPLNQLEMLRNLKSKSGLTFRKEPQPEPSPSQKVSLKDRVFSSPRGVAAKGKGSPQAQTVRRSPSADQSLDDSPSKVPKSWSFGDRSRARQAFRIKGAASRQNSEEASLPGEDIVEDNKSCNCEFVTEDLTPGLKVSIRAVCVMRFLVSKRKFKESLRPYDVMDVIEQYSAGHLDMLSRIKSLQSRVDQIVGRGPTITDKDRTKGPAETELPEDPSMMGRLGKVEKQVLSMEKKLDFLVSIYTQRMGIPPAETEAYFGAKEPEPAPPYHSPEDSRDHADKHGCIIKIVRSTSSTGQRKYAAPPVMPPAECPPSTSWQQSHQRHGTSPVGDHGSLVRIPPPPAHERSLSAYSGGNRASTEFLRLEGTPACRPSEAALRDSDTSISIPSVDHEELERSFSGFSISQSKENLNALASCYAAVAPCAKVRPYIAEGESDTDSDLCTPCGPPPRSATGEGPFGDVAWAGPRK
The target in test [4] is Potassium voltage-gated channel subfamily KQT member 1 (Homo sapiens) (UniProt P51787). In words: KCNQ1 channel current potentiators, confirmation, orthogonal assay for KCNQ1 potentiator project, IonWorks patch clamp, KCNQ1-CHO cells (AID 493184;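 active means current rise at least 3 SD above the untreated control mean in each of two repeat wells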). To be noted: automated patch clamp current, at 10 µM; active compounds read high. Put shortly: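 Material: KCNQ1-expressing CHO cells; doses: 10 µM final, single point; probe or stimulus: voltage step from -90 mV holding to +40 mV, 2,000 ms; signal: automated voltage clamp, amphotericin B perforated patch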
In general terms: Patch clamp records ionic current or voltage across a cell membrane.

Test [5] deals with Potassium voltage-gated channel subfamily E member 1 (Homo sapiens) + Potassium voltage-gated channel subfamily KQT member 1 (Homo sapiens) (UniProt P15382+P51787). Briefly: KCNQ1/KCNE1 complex potentiators, confirmation, selectivity assay for KCNQ1 potentiator project, thallium flux, CHO-K1 KCNQ1/E1 cells (AID 493186). To be noted: FluxOR thallium flux, at 10 µM; active compounds read high. Summed up:
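Test system: CHO-K1 cells with KCNQ1/E1. Times: 90-min dye loading then 20-min compound exposure, both at room temperature. Measured by: kinetic FluxOR thallium-flux fluorescence, 10 s baseline plus 110 s after stimulus. Repeats: duplicate wells per compound.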

Potassium voltage-gated channel subfamily E member 1 (Homo sapiens) + Potassium voltage-gated channel subfamily KQT member 1 (Homo sapiens), sequence (P51787 whole entry, looked up): as the sequence (P51787 whole entry, looked up) above

As for `CC1CN(c2nc3ccccc3nc2C(C#N)C(=O)NCc2ccc3c(c2)OCO3)CC(C)O1` (stereo not given), the result in test [1], in test [3], in test [4] and in test [5] was inactive. In addition, the potentiation in test [2] is 26% (active).
With `Nc1nc(CCl)nc(Nc2ccc3ccccc3c2)n1`, the result in test [1], in test [2], in test [3], in test [4] and in test [5] was inactive.
Regarding `Cc1nc(NC(=S)NC(=O)c2ccccc2)sc1C`, the result in test [1], in test [2], in test [3], in test [4] and in test [5] was inactive.
As to `O=C(CNc1ccc(Br)cc1)NNC1=NCCC1`, the result in test [1], in test [2], in test [4] and in test [5] was inactive. In test [3], the potentiation is 142% (active).
Regarding `CSc1nc(SCC(=O)O)c2sc3nc(-c4ccccc4)c4c(c3c2n1)CCC4`, the result in test [1], in test [3], in test [4] and in test [5] was inactive. For the same compound, in test [2], the potentiation was 30% (active).
Regarding `Cc1cccc(C(=O)NN2C(=O)C3C(c4ccccc4)C=CC(c4ccccc4)C3C2=O)c1` (stereo not given), the result in test [1], in test [2], in test [3], in test [4] and in test [5] was inactive.
On to `O=C(NC1CCCC1)C(=O)N(Cc1cccnc1)C(C(=O)NC1CCCC1)c1ccco1` (stereo not given), for which the result in test [1], in test [3], in test [4] and in test [5] was inactive. Besides, the potentiation in test [2] was 35% (active).
In the case of `O=C(CC1(O)C(=O)N(Cc2ccccc2)c2ccccc21)c1ccncc1` (stereo not given), the outcome in test [1], in test [4] and in test [5] was inactive. Besides, the potentiation in test [2] was 27.5% (active); in test [3], 146% (active).
Turning to `CCCCCCOc1ccc(N2C(=O)CC(N3CCN(C(=O)c4ccco4)CC3)C2=O)cc1` (stereo not given), the result in test [1], in test [3], in test [4] and in test [5] was inactive. Moreover, in test [2], the potentiation was 17.5% (active).
Regarding `O=C(N/C(=C\c1ccc([N+](=O)[O-])cc1)C(=O)N1CCCCC1)c1ccco1`, the result in test [1], in test [2], in test [3], in test [4] and in test [5] was inactive.
Turning to `Cc1ccc(C(=O)OCC(=O)NCCC2=CCCCC2)s1`, the outcome in test [1], in test [2], in test [3], in test [4] and in test [5] was inactive.
Turning to `COC(=O)[C@H](C)NC(=O)Nc1cc(Cl)ccc1C`, the result in test [1], in test [2], in test [3], in test [4] and in test [5] was inactive.
Regarding `N#Cc1ccccc1OCCN1C(=O)c2ccccc2C1=O`, the outcome in test [1], in test [2], in test [3], in test [4] and in test [5] was inactive.
On to `O=c1c2cc(F)ccc2[nH]c(=S)n1Cc1ccc(F)cc1`, for which the outcome in test [1], in test [2], in test [3], in test [4] and in test [5] was inactive.
On to `COc1cccc(NC(=S)NC(=O)c2c(Cl)c(C)nn2C)c1`, for which the result in test [1], in test [2], in test [3], in test [4] and in test [5] was inactive.
Consider `S=C(NCCc1ccccc1)N/N=C/C1CCCCC1`, for which the outcome in test [1], in test [2], in test [3], in test [4] and in test [5] was inactive.
`COc1cc(/C=N/Nc2nc(N3CCCC3)nc(N3CCCC3)n2)ccc1OCc1ccccc1F`: the result in test [1], in test [2], in test [3], in test [4] and in test [5] was inactive.
As to `O=C(NCCCN1CCCC1)c1ccc2c(c1)N(Cc1ccccc1)CCS2`, the result in test [1], in test [2], in test [3], in test [4] and in test [5] was inactive.
Turning to `Cc1[nH][nH]c(=O)c1C(c1ccc(-c2ccc(Cl)c(Cl)c2)o1)c1c(C)[nH][nH]c1=O`, the result in test [1], in test [3], in test [4] and in test [5] was inactive. Besides, the potentiation in test [2] is 30% (active).
For `O=C(O)CCCN1C(=O)/C(=C/c2ccc(-c3nc4ccccc4s3)o2)SC1=S`, the outcome in test [1], in test [4] and in test [5] was inactive. In addition, the potentiation in test [2] was 21.5% (active); in test [3] it was 143% (active).
As for `Cc1ccc(N(C(=O)Cn2nnc(-c3ccccc3F)n2)C(C(=O)NC2CCCC2)c2ccncc2)cc1` (stereo not given), the outcome in test [1], in test [2], in test [3], in test [4] and in test [5] was inactive.
`COc1ccccc1C(=O)NNC(=O)c1nn(Cc2ccccc2)c(=O)c2ccccc12`: the outcome in test [1], in test [2], in test [3], in test [4] and in test [5] was inactive.
Regarding `CCOC(=O)C1=C(CC)Nc2ccccc2N=C1NC(=O)CCNC(C)=O`, the result in test [1], in test [2], in test [3], in test [4] and in test [5] was inactive.
As to `Fc1ccc(/C=N/n2c(-c3cccs3)n[nH]c2=S)cc1`, the outcome in test [1], in test [2], in test [3], in test [4] and in test [5] was inactive.
Take `CCOC(=O)C1CCN(S(=O)(=O)c2ccc3c4c2CC(=O)N4CC(C)S3)CC1` (stereo not given): the outcome in test [1], in test [2], in test [3], in test [4] and in test [5] was inactive.
In the case of `CCc1ccc(-c2ccc3nnc(SC)n3n2)cc1`, the result in test [1], in test [2], in test [3], in test [4] and in test [5] was inactive.
Consider `CCOC(=O)c1cnn(-c2nc(SC)nc3sc4c(c23)CCCC4)c1N`, for which the outcome in test [1], in test [4] and in test [5] was inactive. The potentiation was 29.5% (active) in test [2] and 142% (active) in test [3].
For `Cc1nc2c3cc(F)ccc3n(CCN3CCCCC3)c2s1`, the result in test [1], in test [3], in test [4] and in test [5] was inactive. In test [2], the potentiation is 35% (active).
For the compound `Cc1ccc(OCC(=O)NNC(=S)NC(=O)C2CCCCC2)c(C)c1`, the outcome in test [1], in test [3], in test [4] and in test [5] was inactive. Also, the potentiation in test [2] was 26.5% (active).
